Assay results published in PMC4475676 (Biochemistry, 2015).
Each block holds one substance with its values, some of them ahead of it.

Columns and labels:
peptide substrate [1] = assay: NMR titration binding affinity
Summary of the method: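 500 μM 15N-labeled wild-type or mutant protein titrated with 0, 0.1, 0.2, 0.5, 1 and 2 mM peptide. 15N HSQC recorded at 900 MHz. Shift changes of perturbed peaks were fit individually to a quadratic single-site binding equation. Peaks fitting with r² > 0.99 (fast exchange) were then fit globally for one KD per protein. Protein and peptide were in 50 mM Na2HPO4, 1 mM DTT, 1 mM EDTA, pH 6.5.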

peptide substrate [2] = assay: ZZ-exchange NMR catalytic efficiency; type: biochemical
Summary of the method: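 ZZ-exchange NMR used 1 mM 15N-labeled peptide with unlabeled enzyme, 20 μM at 0–20 °C or 1 μM at 30–45 °C. kex_eff came from time-dependent cross-peak build-up, with fit errors from a single experiment. Catalytic-Arg mutants used 100 μM protein at 30 °C with a 0.768 s mixing time. For these, the cis-peak to cross-peak intensity ratio stood in for turnover.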

[3] = denatures entirely; cited from earlier work
GeoCyp = details: cited from earlier work
CypA = details: cited from earlier work

effect of swap mutation on peptide binding (peptide substrate [1]; relative to wild type, NMR titration): strengthened
Substance: CypA^A103R: CypA swap mutant, Ala 103 to Arg
effect of swap mutation on catalytic efficiency (peptide substrate [2]; relative to wild type, ZZ-exchange, 20 μM protein): less

Substance: CypA^R55A: CypA with mutation of the catalytic arginine Arg 55 to alanine
catalysis after mutation of catalytic arginine (peptide substrate [2]; 100 μM protein, 1 mM peptide, 30 °C): nearly, but not entirely, ablates catalysis

temperature dependence of binding affinity for the peptide (peptide substrate [1]): highly temperature-dependent
Substance: CypA^WT: prototypical human cyclophilin A, mesophilic peptidyl-prolyl isomerase
turnover at 45 °C compared between CypA and GeoCyp (peptide substrate [2]; 45 °C, 1 μM protein, 1 mM peptide): comparable rate
Tm / denaturation temperature [3]: 51 °C

Substance: GSFGPDLRAGD [peptide substrate]
isomerization of G-P peptide bond by GeoCyp (GeoCyp): readily isomerized
isomerization of G-P peptide bond by CypA (CypA): readily isomerized
